APJ ag = agonists of human APJ apelin receptor | CHO-K1 APJ PathHunter beta-arrestin, luminescence; 0% DMSO wells, 100% apelin | P35414 | activation, % at 20 µM | 330,000 compounds, 0.11% hits;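 active means activation more than six SD over the plate average, tested at 20 µM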;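 further: 0% = DMSO alone and 100% = apelin-13 at 10 nM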
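Assay system: CHO-K1 APJ beta-arrestin complementation cell line / Compound: single test compound dose, 20 µM final, 1% DMSO / Times: overnight seeding, 90 min compound at 25 °C, 1 h detection / Technique: beta-gal luminescence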
DAGLB inh = diacylglycerol lipase beta (human) inhibition; Q8NCG7; HEK293T DAGLB membrane lysate, EnzChek fluorogenic substrate; inhibition, % at 5.17 µM; 340,000 compounds, 0.059% hits; in the data active means inhibition above about 34%;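 further: 0% = enzyme with vehicle and 100% = wells lacking enzyme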
APJ antagonist = antagonists of human APJ apelin receptor; P35414; CHO-K1 APJ beta-arrestin complementation, luminescence; inhibition, % at 20 µM; 330,000 compounds, 0.32% hits;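 active means inhibition above about 40% at 20 µM, limit read from the data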;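 further: cells challenged with 10 nM apelin-13 agonist together with compound; plate controls were apelin-13 plus DMSO wells for no effect and DMSO wells lacking apelin-13 for full effect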
CCR6 antag = blocks CCL20-driven beta-arrestin recruitment at human CCR6; CHO-K1 CCR6 PathHunter beta-arrestin, luminescence, CCL20-stimulated; P51684; inhibition, % at 20 µM; 340,000 compounds, 0.49% hits;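 active means compounds whose inhibition of the agonist-driven luminescence signal at 20 µM reaches about 50%, limit read from the data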;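 further: cells stimulated with CCL20 at 14 nM final; plate controls were DMSO with CCL20 for no effect and DMSO without agonist for full effect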
Target sequence (P51684 whole entry, looked up): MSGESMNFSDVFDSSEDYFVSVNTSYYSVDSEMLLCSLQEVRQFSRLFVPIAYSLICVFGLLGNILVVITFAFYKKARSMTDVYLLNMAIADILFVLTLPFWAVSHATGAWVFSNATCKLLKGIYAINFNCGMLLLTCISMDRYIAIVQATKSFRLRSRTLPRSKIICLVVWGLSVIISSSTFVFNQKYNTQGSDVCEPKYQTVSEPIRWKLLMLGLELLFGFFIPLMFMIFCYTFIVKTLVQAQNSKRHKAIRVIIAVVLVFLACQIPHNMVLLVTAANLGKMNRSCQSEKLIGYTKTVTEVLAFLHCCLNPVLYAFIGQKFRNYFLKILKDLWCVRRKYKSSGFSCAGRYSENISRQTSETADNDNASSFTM
CXCR6 inh = CXCR6 (human) receptor inhibition; CHO-K1 PathHunter CXCR6 beta-arrestin, luminescence; AID 602244; 360,000 compounds, 0.36% hits; inhibition, % at 20 µM; in the data active means inhibition above about 34%, passing the limit was not always enough;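 further: antagonist mode with CXCL16 agonist at 10 nM final; 0% = 10 nM CXCL16 with DMSO and 100% = unstimulated wells without agonist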
iPSC survival up = increases survival of single human iPS cells | hiPSC single-cell survival, ATPlite luminescence; 100% = ROCK inhibitor wells, 0% = DMSO | survival enhancement, % at 20 µM | 360,000 compounds, 0.044% hits | AID 602274; in the data active means survival enhancement above about 18%;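 further: cells exposed to compounds for 16 hours before the ATP read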
CXCR6 antag conf = confirmation of human CXCR6 receptor antagonists; CHO-K1 CXCR6 PathHunter beta-arrestin, luminescence; 700 compounds, 65% hits; inhibition, % at 20 µM; shares compounds with CXCR6 inh;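 active means mean inhibition over four retests above 40%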;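 further: receptor stimulated with 10 nM CXCL16 agonist; beta-galactosidase fragment complementation upon beta-arrestin recruitment to receptor; plate controls were CXCL16 plus DMSO for no effect and DMSO without CXCL16 for full effect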
* marks the source's active call; other numbers are inactive results; . = not tested or not shown. Rows were chosen to be rich in hits. Some 0.86% of all compounds tested hit in one or more screens of this group.

SMILES	APJ ag	DAGLB inh	APJ antagonist	CCR6 antag	CXCR6 inh	iPSC survival up	CXCR6 antag conf
C=CCn1c(-c2ccccc2OC)n[nH]c1=S	-3	-1	5	5	0	-2	.
CCC1=NN(C(=O)c2ccc(Br)cc2)C(O)(c2ccccc2)C1 (stereo not drawn)	-5	-5	30	73*	48*	2	34
CN(C)CCCN(C(=O)CCS(=O)(=O)c1ccccc1)c1nc2cc3c(cc2s1)OCO3	-1	4	30	50*	40*	0	57*
O=C(NC(=S)Nc1ccccc1O)c1cncc(Br)c1	-6	-1	28	66*	47*	0	48*
COCCNC(=O)C1CCC(=O)N1S(=O)(=O)c1ccc(C)cc1 (stereo not drawn)	-4	-2	3	-12	6	-1	.
COc1cc(/C=C2\SC(=O)N(c3ccc(Cl)cc3)C2=O)cc([N+](=O)[O-])c1O	.	11	.	77*	46*	-2	56*
COC(=O)c1ccc(CCc2cc(O)c(Br)cc2O)cc1	.	-3	.	.	55*	2	49*
N#Cc1c(SCC(N)=O)nsc1SCc1ccccc1Cl	-4	-2	1	18	83*	0	0
Cc1cc(C)c2c(=O)n(CC(=O)NC3CCCC3)sc2n1	2	3	-27	15	99*	0	34
C=C1CCN([C@@H](Cc2ccccc2)C(=O)NCCC(C)C)S(=O)(=O)c2ccccc21	-2	-6	-34	24	41*	-4	42*
CC(=O)Nc1cccc(OCC(O)Cn2c(C)nc3ccccc32)c1 (stereo not drawn)	3	-4	16	17	40*	-1	23
C/C(=N\NC(=O)COc1ccc(C(C)(C)C)cc1)c1ccc(-n2ccnc2)cc1	-1	-1	-31	-2	73*	-3	6
COCCNC(=O)CSc1nnc(-c2ccccc2)c(-c2ccccc2)n1	0	2	17	9	12	-1	.
NC(=S)NN=C1c2cc(Cl)ccc2-c2c1cc(Cl)cc2[N+](=O)[O-]	.	3	.	76*	43*	1	59*
CCCCNc1c(-c2ccc(OC)c(SC(C)CC)c2)nc2ccc(Cl)cn12 (stereo not drawn)	-1	-8	-14	-4	-7	2	.
COc1ccc(OCC(=O)N/N=C(\C)c2ccc(-n3ccnc3)cc2)cc1	-1	-1	-8	-18	-3	0	.
Cc1c(NC=C(C#N)C#N)c(=O)n(-c2ccccc2)n1C	1	-1	-8	-2	0	0	.
CCOC(=O)c1c(C)oc2c1c(C=NCc1ccccn1)c(O)c1ccccc12	.	6	.	77*	98*	-3	64*
O=C(OCc1ccccc1)N(CCCCN(CCCNCc1ccccc1)C(=O)OCc1ccccc1)CCCNCc1ccccc1	.	4	.	.	22	-3	.
Cc1ccc2c(C)ccc(O)c2n1	-6	0	35	83*	65*	1	76*
COc1ccc(-c2nn(C)c(=O)c3ccccc23)cc1NC(=O)Cn1nc(C)c2ccccc2c1=O	-10	-4	37	66*	37*	0	47*
CCc1nc(SCc2cc(=O)[nH]c3ccccc23)c2c(C)c(C)sc2n1	.	0	.	3	9	1	.
C/C(=C\C(=O)c1ccccc1)NNC(=O)c1ccc(Cl)cc1	-5	-1	27	55*	46*	0	6
O=C(O)C1CCc2sc3[nH]c(=S)n(-c4ccccc4)c(=O)c3c21 (stereo not drawn)	-6	-2	-4	11	44*	1	20
COc1ccc(-c2cc(C(=O)Nc3c(F)cc(F)cc3Br)no2)cc1	-3	-4	-1	12	3	0	.
SMILES	APJ ag	DAGLB inh	APJ antagonist	CCR6 antag	CXCR6 inh	iPSC survival up	CXCR6 antag conf
CC(C)CNC(=O)C1(C)CCCCCN1Cc1ccccc1-c1ccccc1 (stereo not drawn)	.	.	.	.	37*	-2	8
O=C(c1cc2c(c(-c3cccc(-c4ccncc4)c3)n1)[C@H](CCO)N(C(=O)c1ccc3c(c1)OCO3)C2)N1CCOCC1	.	.	.	.	-6	0	.
CN(CC(=O)Nc1cc(S(=O)(=O)N2CCCC2)ccc1Cl)Cc1cccs1	-5	-7	-5	32	29*	0	52*
O=c1[nH]ncn1-c1ccc(Br)cc1	-1	-2	-5	8	-6	-1	.
Cc1cc(C)nc(NS(=O)(=O)c2ccccc2)n1	1	3	-7	9	11	-2	.
COc1ccc(C(=O)NNC(=O)c2ccc(C(C)(C)C)cc2)cc1	0	-4	-4	11	0	0	.
CCC1=NN(C(=O)c2cccc([N+](=O)[O-])c2)C(O)(c2ccc(C)cc2)C1 (stereo not drawn)	-5	2	37	66*	48*	0	13
O=C1CCCC(=NCc2ccco2)C1	-5	0	-1	0	4	1	.
O=C1c2ccccc2C(=O)c2c(NCCCN(CCO)CCO)cccc21	-4	.	-28	29	-13	0	.
Cc1cc(NC(=O)Nc2cc(Cl)sc2Cl)no1	-1	-2	-5	-4	-1	0	.
COc1nc(OCCNC(C)=O)nc(N(C)C)n1	-3	-1	1	-2	56*	-2	4
CCOC(=O)C1=C(c2ccccc2)NC(N)=NC1c1ccc(OCc2ccc(C(=O)OC)cc2)cc1 (stereo not drawn)	-1	4	3	43	35*	-1	23
CCOC(=O)c1c(C)nc(C)c(C(=O)OCC)c1-c1ccccc1	-4	-5	-1	-11	-10	-1	.
CCOc1ccccc1NC(=O)COC(=O)COc1c(Cl)cc(Cl)c2ccc(C)nc12	-3	-3	-11	6	7	0	.
O=C(OCc1cc(=O)n2ccsc2n1)c1ccc(OC(F)F)cc1	-2	1	14	-5	-7	1	.
CCN(CC(=O)NC(C)(C)C)C(=O)COc1c(Cl)cc(Cl)c2ccc(C)nc12	-3	-3	6	.	33*	0	37
CS(=O)(=O)c1ncc(Cl)c(C(=O)Nc2ccc(N3CCOCC3)cc2)n1	0	3	22	44	25	-2	.
Cc1ccc(O)c(C(=O)CC(=O)c2ccc(Cl)cc2)c1	.	-7	.	65*	42*	-1	45*

High-throughput results (PubChem BioAssay)
